# Bioassay records deposited in PubChem BioAssay by several laboratories.
# 697 NFkB inh = inhibitors of PMA/ionomycin-induced NF-kB reporter, 697 cells, primary screen, B-cell NF-kB inhibitor project, cell-based, luminescence, uHTS; 697 B-cell NF-kB luciferase reporter, 16 h; inhibition, % at 4 µM; 330,000 tested, 0.33% active; in the data active means inhibition above about 35%
# XBP1 UPR activ = activators of adaptive XBP1 UPR arm, primary screen, cell-based, CHO-XBP1 luciferase reporter, luminescence, uHTS | IRE1-XBP1 UPR activation; percent of tunicamycin response, DMSO as zero | activation, % at 20 µM | 330,000 tested, 0.33% active | AID 463104, 2010;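 active means versus positive control, 20 µM dose yields 30% or more activation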;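 further: 100% = tunicamycin at 10 µg/mL and 0% = DMSO only wells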
#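 Assay system: IRE1-XBP1 luciferase reporter CHO line. Input: 1000 cells/well. Buffer or medium: F12 with 10% serum. Doses: 20 µM, 1% DMSO. Times: overnight seeding at 37 °C, 6 h compound treatment at 37 °C. Technique: Steady-Glo luciferase glow luminescence, 10 min after reagent addition.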
# Gli-Sufu block = Gli-Sufu pathway antagonists, primary screen, luciferase luminescence, Sufu-KO-LIGHT cells, uHTS | Sufu-KO-LIGHT fibroblasts, Gli luciferase reporter luminescence | AID 588413, 2011 | 340,000 tested, 0.74% active | inhibition, % at 5 µM;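 active means inhibition above about 55%, limit read from the data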;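 further: 0% = DMSO-treated cells and 100% = wells with medium but no cells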
# CHOP inhibitor = inhibitors of CHOP promoter induction, primary screen, cell-based, unfolded protein response, luciferase reporter. CHO-K1 CHOP-promoter luciferase, tunicamycin-induced, 15-18 h. inhibition, % at 10 µM. 220,000 tested, 3.8% active;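 active means compounds that reduced the stress-induced luciferase reporter signal by more than about 70% of percent inhibition, limit read from the data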;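 further: 0% = tunicamycin plus vehicle and 100% = wells without tunicamycin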
# Jurkat NFkB inh = inhibitors of induced NF-kB luciferase reporter, primary screen, TCR NF-kB activation inhibitor project, cell-based, luminescence, uHTS | AID 435003, 2010 | Jurkat, PMA/ionomycin-induced NF-kB luciferase reporter | 330,000 tested, 0.53% active | inhibition, % at 4 µM; in the data active means inhibition above about 50%
# UPR CHOP act = activators of apoptotic CHOP UPR arm, primary screen, cell-based, CHO-CHOP luciferase reporter, luminescence, uHTS; UPR activation; percent of tunicamycin response over DMSO baseline; activation, % at 10 µM; 330,000 tested, 0.34% active; AID 449763, 2010;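 active means at 10 µM dose, activation of 40% or more, normalized to positive control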;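 further: 100% = tunicamycin at 10 µg/mL and 0% = DMSO alone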
#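 Dosing – one dose, 10 µM in 0.5% DMSO · System – CHO-CHOP cells, stable luciferase reporter of PERK-eIF2a-CHOP signalling · Input – 500 cells/well · Control set – tunicamycin 10 µg/mL final as positive, DMSO-only wells as negative · Timing – 6 h compound treatment, 37 °C · Measure – % activation vs tunicamycin · Technique – luminescence read with Steady-Glo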
# Starred values were filed as active, the others as inactive; x = no result given. Only some compounds are listed: those with a hit (about 3.9% of all), similar ones and a draw of the others.
SMILES,697 NFkB inh,XBP1 UPR activ,Gli-Sufu block,CHOP inhibitor,Jurkat NFkB inh,UPR CHOP act
COc1cccc(C(CNc2ccc(S(=O)(=O)N3CCN(C)CC3)cc2[N+](=O)[O-])N(C)C)c1 (centres undefined),8.3,-2.8,15.6,x,-3.9,5.3
COc1ccc(N=Cc2c(O)n(-c3ccc(OC)cc3)c(=O)c3ccccc23)cc1,4.3,19.6,14.3,72.4*,-2.4,1.9
CC(=O)[C@@]1(O)CC[C@H]2[C@@H]3CCC4=CC(=O)CC[C@]4(C)[C@H]3[C@@H](O)C[C@@]21C,-2.0,-7.3,5.5,14.0,21.1,0.6
Cc1nc(NC(=O)CC(C)C)sc1-c1csc(Nc2ccc(Cl)cc2Cl)n1,-5.0,2.0,-1.2,26.2,5.7,2.9
CN(C)c1cccc(C(=O)OCc2cc(=O)oc3cc(O)ccc23)c1,-48.1,0.7,-8.4,90.1*,-44.9,2.4
Cc1ccc(C(=O)COC(=O)c2cn(-c3ccccc3)nc2-c2ccccc2)cc1[N+](=O)[O-],-4.7,1.0,-0.2,75.6*,16.6,11.4
O=C(NC1CCCCC1)C(c1ccc(F)cc1)N(CCN1CCOCC1)C(=O)c1ccc(-c2ccccc2)[nH]1 (centres undefined),21.1,-4.9,10.5,73.1*,-5.7,2.7
Cc1ccc(NC(=O)Nc2ccc(Cl)cc2)c(Br)c1,-50.6,1.8,-43.6,86.0*,-25.3,8.8
Cn1c(SCc2cccc(Cl)c2)nc(C(F)(F)F)cc1=O,-29.9,0.6,8.9,84.2*,-16.8,-1.5
N#C/C(=C\c1ccc[nH]1)C(=O)Nc1ccccc1F,-42.1,4.0,-34.6,x,-54.4,5.2
COc1ccc(CCNC(=O)c2ccccc2NC(=O)C2=C(C)OCCS2)c(OC)c1,-10.3,-9.3,5.3,x,0.5,2.1
Oc1ccc(/C=N/Nc2ccnc3cc(Cl)ccc23)c(O)c1,-75.5,1.6,1.6,90.2*,-23.9,10.0
COc1ccccc1N1CCN(CCCn2c(=S)[nH]c3ccccc3c2=O)CC1,-7.9,-5.4,13.6,x,6.6,-0.8
Cn1c(=O)cc(-c2ccccc2)c2ccccc21,21.1,6.0,-0.2,80.0*,-4.0,1.1
COc1ccc(NC(=O)Cc2c(Sc3ccccc3)c3ccccc3n2C)cc1,-6.9,-1.9,-6.6,23.2,-4.9,0.1
CC(C)CCCCCCCCCCCCC(=O)NCC(=O)NC1C(O)C(O)C(Nc2ncnc3nc[nH]c23)OC1C(O)CO (centres undefined),x,x,84.8*,x,x,x
CCOC(=O)c1c(NC(=O)CSc2ncnc3ccccc23)sc(C(C)=O)c1C,-31.0,-2.2,32.1,74.7*,21.8,1.5
COc1cccc(CN2CCN(c3cccc(C(F)(F)F)c3)CC2)c1OC,12.6,0.0,6.3,71.3*,-15.5,-0.5
CCC(C)(C)C1CCC2(CC1)NC(=O)N(CC(=O)N(C)Cc1ccc(OC(F)F)cc1)C2=O (centres undefined),-24.4,-2.6,38.9,x,20.1,-0.2
CC(C)(C)OC(=O)NC1CNNC1=O (centres undefined),17.7,-3.2,0.2,x,-7.1,5.5
Cc1ccccc1C(=NC(=O)c1ccccc1)c1ccccc1,1.1,-1.3,3.1,72.2*,-2.0,0.6
O=C(NCCc1ccccc1)C(=O)N/N=C/c1ccc2c(c1)OCO2,21.9,6.4,-9.5,94.6*,-0.8,-0.4
O=C(NC1CCCCC1)C(c1ccc(F)cc1)N(Cc1cccs1)C(=O)CN1C(=O)c2ccccc2S1(=O)=O (centres undefined),-9.0,11.3,6.4,90.8*,-2.7,6.3
Oc1ccc(/C=C/c2ccc3ccccc3n2)cc1,-116.0,-7.1,-30.7,57.9,15.3,-6.7
